Consider five compounds from PMC4703501 (Leukemia, 2015).

Test [1] deals with mantle cell lymphoma. To be noted: refractory or relapsed MCL patients; cited from earlier work.
A further test concerns the target ARK5 (Homo sapiens, UniProt O60285). The test is described as follows: in vitro kinase assay, recombinant protein. Type of test: biochemical. An outline of the steps:
(§1)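 Recombinant kinases were incubated with the indicated concentrations of test compound in in vitro kinase assays. Activity values were plotted against log drug concentration. IC50 came from sigmoidal non-linear regression with variable slope.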

In a further test the target is PI3K-δ (Homo sapiens, UniProt O00329). The test is described as follows: in vitro kinase assay, recombinant protein. The class given is biochemical. In short, it runs like this: as §1
Sequence of PI3K-δ (O00329 whole entry): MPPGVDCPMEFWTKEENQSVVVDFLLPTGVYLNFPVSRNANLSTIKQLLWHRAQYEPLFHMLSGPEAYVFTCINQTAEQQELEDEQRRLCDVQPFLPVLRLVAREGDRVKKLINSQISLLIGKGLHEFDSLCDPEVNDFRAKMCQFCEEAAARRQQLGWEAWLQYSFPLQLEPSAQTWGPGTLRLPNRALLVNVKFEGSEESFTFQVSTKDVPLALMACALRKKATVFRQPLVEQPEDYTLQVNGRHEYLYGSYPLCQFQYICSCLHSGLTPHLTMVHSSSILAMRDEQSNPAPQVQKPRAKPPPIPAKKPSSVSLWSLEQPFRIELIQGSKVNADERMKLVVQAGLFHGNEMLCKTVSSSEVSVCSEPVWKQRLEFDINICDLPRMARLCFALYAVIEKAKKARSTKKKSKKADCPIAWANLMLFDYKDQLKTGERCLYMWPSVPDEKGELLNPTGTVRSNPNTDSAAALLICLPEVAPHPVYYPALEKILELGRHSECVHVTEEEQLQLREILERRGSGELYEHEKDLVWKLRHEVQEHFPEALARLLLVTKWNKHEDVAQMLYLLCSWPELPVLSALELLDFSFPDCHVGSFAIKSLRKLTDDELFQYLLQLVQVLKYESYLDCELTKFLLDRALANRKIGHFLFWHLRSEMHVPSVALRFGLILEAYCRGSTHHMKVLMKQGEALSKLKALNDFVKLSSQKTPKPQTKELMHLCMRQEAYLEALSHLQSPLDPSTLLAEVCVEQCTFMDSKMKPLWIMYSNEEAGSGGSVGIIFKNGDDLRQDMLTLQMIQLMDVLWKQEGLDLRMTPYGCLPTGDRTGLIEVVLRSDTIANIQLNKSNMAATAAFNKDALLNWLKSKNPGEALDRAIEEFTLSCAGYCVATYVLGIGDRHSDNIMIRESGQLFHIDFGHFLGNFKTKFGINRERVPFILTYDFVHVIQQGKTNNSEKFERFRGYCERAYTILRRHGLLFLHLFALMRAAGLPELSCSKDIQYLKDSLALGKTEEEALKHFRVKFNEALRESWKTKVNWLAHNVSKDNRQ
Sequence of PI3K-δ (P27986 whole entry partner): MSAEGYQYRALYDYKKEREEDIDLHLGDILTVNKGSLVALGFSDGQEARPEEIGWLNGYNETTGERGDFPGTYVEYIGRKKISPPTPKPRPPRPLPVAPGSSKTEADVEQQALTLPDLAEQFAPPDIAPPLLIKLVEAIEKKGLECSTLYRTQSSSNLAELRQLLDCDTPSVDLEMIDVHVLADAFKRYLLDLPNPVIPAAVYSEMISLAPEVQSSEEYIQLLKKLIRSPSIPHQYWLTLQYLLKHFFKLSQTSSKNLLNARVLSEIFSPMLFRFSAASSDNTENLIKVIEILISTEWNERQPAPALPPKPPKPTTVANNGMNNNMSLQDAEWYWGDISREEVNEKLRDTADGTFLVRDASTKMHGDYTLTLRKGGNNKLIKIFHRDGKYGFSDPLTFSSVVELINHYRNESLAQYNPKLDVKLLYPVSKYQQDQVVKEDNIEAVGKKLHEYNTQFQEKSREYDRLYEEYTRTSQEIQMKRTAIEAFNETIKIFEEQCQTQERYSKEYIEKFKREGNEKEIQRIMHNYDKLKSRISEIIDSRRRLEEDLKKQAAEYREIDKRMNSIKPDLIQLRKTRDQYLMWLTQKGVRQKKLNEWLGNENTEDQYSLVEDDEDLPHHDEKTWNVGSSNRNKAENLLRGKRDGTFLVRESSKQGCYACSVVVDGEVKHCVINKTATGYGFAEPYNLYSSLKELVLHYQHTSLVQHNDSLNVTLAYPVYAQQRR
The test system of another test is Z138C cells. The test is described as follows: cell cycle distribution, propidium iodide flow cytometry. The class given is cell-based, human. To be noted: 24 hours. An outline of the steps: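 Z138C cells were treated with DMSO or increasing concentrations of test compound for 24 hours. They were then ethanol-fixed, PBS-washed and stained with RNase plus propidium iodide at 37°C for 20 min. DNA content was measured by flow cytometry to assign cell-cycle phases.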

For test [2], the system named is Granta 519 and Z138C cells. The test is described as follows: apoptosis markers. Type of test: cell-based, human. An outline of the steps:
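Granta 519 and Z138C cells were treated with test compound, then lysed in NP-40 buffer. Western blots on nitrocellulose assessed full-length caspases 3, 7 and 9 and PARP cleavage as apoptosis markers.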

In test [3] the test system is Granta 519 and Z138C cells. The test is described as follows: CDK4/CYCLIN D/Rb pathway western blot. Type of test: cell-based, human. As to conditions: 24 hours. An outline of the steps:
(§2)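 Granta 519 and Z138C cells (RPMI or DMEM, 10% FBS, pen-strep, 37°C, 5% CO₂) received vehicle or increasing concentrations of test compound for 24 hours. Whole-cell extracts were made in NP-40 lysis buffer (Tris pH 7.4, NaF, Na₃VO₄), run on SDS-PAGE and blotted to nitrocellulose. Detection used infrared imaging, GAPDH was the loading control, and 4 independent experiments were done.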

Test [4] deals with Granta 519 and Z138C cells. The test is described as follows: PI3K/AKT/mTOR pathway western blot. The class given is cell-based, human. To be noted: 24 hours. An outline of the steps: as §2
Test [5] has as its system Granta 519 and Z138 cell lines. The test is described as follows: MAP kinase pathway. Type of test: cell-based, human. To be noted: 24 hrs.
The test system of test [6] is exponentially growing Z138 cells. The test is described as follows: p65. As to conditions: 24 hrs. The class given is cell-based, human. An outline of the steps: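 Exponentially growing Z138 cells were exposed to test compound. Whole-cell extracts were probed by western blot for p65 (NF-kB) phosphorylation.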
A further test deals with HeLa cells. The test is described as follows: TNF-α induced p65 NF-kB phosphorylation western blot. The class given is cell-based, human. To be noted: 5ng/ml TNF-α for 5 min after treatment. In short, it runs like this:
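Positive-control system: HeLa cells were pretreated with test compound, then stimulated with 5ng/ml TNF-α for 5 min. Phospho-p65 NF-kB was assessed by western blot of whole-cell extracts.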

The test system of test [7] is mantle cell lymphoma. To be noted: Phase I trial, patients with refractory disease; cited from earlier work.

Some results are limits rather than exact numbers.

Sequence of ARK5 (O60285 whole entry): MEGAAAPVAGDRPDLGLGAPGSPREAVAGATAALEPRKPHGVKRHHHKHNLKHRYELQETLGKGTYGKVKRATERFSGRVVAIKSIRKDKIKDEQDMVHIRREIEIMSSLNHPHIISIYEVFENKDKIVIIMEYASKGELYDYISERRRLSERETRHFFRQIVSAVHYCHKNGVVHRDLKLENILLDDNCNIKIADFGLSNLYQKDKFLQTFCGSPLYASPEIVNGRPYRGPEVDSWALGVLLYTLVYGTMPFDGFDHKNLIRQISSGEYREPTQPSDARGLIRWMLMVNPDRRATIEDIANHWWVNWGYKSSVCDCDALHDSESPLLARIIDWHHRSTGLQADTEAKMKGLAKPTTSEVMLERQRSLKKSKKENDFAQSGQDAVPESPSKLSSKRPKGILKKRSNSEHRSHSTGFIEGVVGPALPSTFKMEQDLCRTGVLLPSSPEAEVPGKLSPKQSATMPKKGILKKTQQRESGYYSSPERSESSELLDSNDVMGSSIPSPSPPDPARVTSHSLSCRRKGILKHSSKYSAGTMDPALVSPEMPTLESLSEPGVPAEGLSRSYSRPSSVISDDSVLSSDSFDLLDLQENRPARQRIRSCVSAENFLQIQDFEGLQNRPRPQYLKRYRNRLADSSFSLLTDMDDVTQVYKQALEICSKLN

Consider `C=CC(=O)N1CCC[C@@H](n2nc(-c3ccc(Oc4ccccc4)cc3)c3c(N)ncnc32)C1` [Ibrutinib], for which the “patients with complete remission” value in the test with mantle cell lymphoma [1] is on record as “approximately 21%”.
Turning to `CC(=O)c1c(C)c2cnc(Nc3ccc(N4CCNCC4)cn3)nc2n(C2CCCC2)c1=O` [PD0332991, reference compound], at ARK5, the IC50 was above 5 µM. Further, the IC50 on PI3K-δ is above 10 µM. Also, the “inhibitory activity against PI3K-δ” value at PI3K-δ (in vitro kinase assay) is on record as “failed to show any inhibitory activity”. The “accumulation of cells in the sub-G1 phase” value in the test with Z138C cells (for ON123300 at higher concentrations) is “little or no accumulation of cells in the sub-G1 phase”. Also, the “accumulation of cells in the G1 phase” value with Z138C cells (increasing concentrations) is reported as “rapid accumulation of the cells in the G1 phase”. Further, in [2] (72–96 hrs incubation, data not shown), the “PARP cleavage at lower concentrations” value is reported as “did not show any PARP cleavage”. Moreover, the “evidence of apoptosis (PARP cleavage, caspases)” value in test [2] (24 hrs, increasing concentrations) is on record as “no evidence of apoptosis”. In [3], the “levels of CDK4 and CDK2” value is “unaffected”; the p21 levels entry is “not readily seen”. Further, the “phosphorylation of pRb and p130” value in [3] (increasing concentrations) is “inhibited the phosphorylation of pRb and p130”. For the same compound, the “phosphorylation status of AKT, mTOR, 4EBP1 and S6 ribosomal protein (S6RB)” value in [4] is “no discernable change”. Also, in [5], the “phosphorylation status of MEK or ERK kinases” value is “neither ON123300 nor PD0332991 has any effect”. Further, the “phosphorylation status of p65 (NF-kB)” value in test [6] is recorded as “no change”. Besides, the “phosphorylation status of p65” value in the test with HeLa cells is reported as “little or no effect”.
Take `Nc1ccc2ncnc(NCCc3ccc(Oc4ccccc4)cc3)c2c1` [QNZ]: in the test with HeLa cells, the “phosphorylation status of p65” value is “strong inhibition”.
For `N#CC(=C(/N)Sc1ccccc1N)/C(C#N)=C(/N)Sc1ccccc1N` [U0126], the “phosphorylation status of MEK or ERK kinases” value in test [5] is listed as “potently inhibited”.
As for `CC[C@H](Nc1ncnc2[nH]cnc12)c1nc2cccc(F)c2c(=O)n1-c1ccccc1` [idelalisib], in the test on mantle cell lymphoma [7], the “efficacy as a single agent” value is “modestly effective”.
